Test results: ChEMBL document CHEMBL5058577, “EUbOPEN Chemogenomics Library 2 (Multiplex)” (2022)

System: HEK-293T
Assay: Multiplex assay against HEK293T
Format: toxicity, cell-based
Details: human
Outline: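 Hoechst33342, BioTracker Green Microtubule Cytoskeleton Dye, MitoTracker Red and Annexin V Alexa Fluor 680 were added to live cells at seeding, and imaging on a CQ1 microscope at 37°C and 5% CO2 followed compound addition. Gating by CellPathfinder machine learning separated cells into Hoechst high-intensity objects or normal cells, then normal cells into healthy, pyknosed or fragmented nuclei, then pyknosed cells into mitotic or apoptotic. Per cents of healthy-nucleus cells are reported for the tubulin, mitochondrial-mass and membrane-permeability phenotypes.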

[1] = 12 h, 1 µM, compound concentration 1 uM, replicate 1
[2] = 12 h, 1 µM, compound concentration 1 uM, replicate 2
[3] = 12 h, 10 µM, compound concentration 10 uM, replicate 1
[4] = 12 h, 10 µM, compound concentration 10 uM, replicate 2
[5] = 24 h, 1 µM, compound concentration 1 uM, replicate 1
[6] = 24 h, 1 µM, compound concentration 1 uM, replicate 2
[7] = 24 h, 10 µM, compound concentration 10 uM, replicate 1
[8] = 24 h, 10 µM, compound concentration 10 uM, replicate 2
[9] = 48 h, 1 µM, compound concentration 1 uM, replicate 1
[10] = 48 h, 1 µM, compound concentration 1 uM, replicate 2
[11] = 48 h, 10 µM, compound concentration 10 uM, replicate 1
[12] = 48 h, 10 µM, compound concentration 10 uM, replicate 2

Question: For COc1cc(Nc2ncc3c(n2)-c2ccc(Cl)cc2C(c2c(F)cccc2OC)=NC3)ccc1C(=O)O [ALISERTIB], which “Population Apoptotic (%)” value [1] is on record?
Answer: 38%

Question: And the “Population Fragmented Nuclei (%)” value [1]?
Answer: 3%

Question: And the “Population Healthy Nuclei (%)” value [1]?
Answer: 88%

Question: And the “Population Hoechst High Intensity Objects (%)” value [1]?
Answer: 5%

Question: And the “Population Membrane Permeable-Phenotype (%)” value [1]?
Answer: 0%

Question: What about the “Population Mitochondria Different-Phenotype (%)” value [1] of the same molecule?
Answer: 44%

Question: And the “Population Mitotic Cells (%)” value [1]?
Answer: 61%

Question: And the “Population Normal (%)” value [1]?
Answer: 94%

Question: What about the “Population Pyknosed Nuclei (%)” value [1] of the same molecule?
Answer: 7%

Question: And the “Population Tubulin-Different-Phenotype (%)” value [1]?
Answer: 46%

Question: And the “Population Apoptotic (%)” value [2]?
Answer: 61%

Question: What about the “Population Fragmented Nuclei (%)” value [2] of the same molecule?
Answer: 7%

Question: And the “Population Healthy Nuclei (%)” value [2]?
Answer: 85%

Question: And the “Population Hoechst High Intensity Objects (%)” value [2]?
Answer: 7%

Question: And the “Population Mitochondria Different-Phenotype (%)” value [2]?
Answer: 69%

Question: What about the “Population Mitotic Cells (%)” value [2] of the same molecule?
Answer: 38%

Question: What about the “Population Normal (%)” value [2] of the same molecule?
Answer: 93%

Question: What about the “Population Tubulin-Different-Phenotype (%)” value [2] of the same molecule?
Answer: 49%

Question: What about the “Population Apoptotic (%)” value [3] of the same molecule?
Answer: 61%

Question: What about the “Population Fragmented Nuclei (%)” value [3] of the same molecule?
Answer: 8%

Question: And the “Population Healthy Nuclei (%)” value [3]?
Answer: 74%

Question: And the “Population Hoechst High Intensity Objects (%)” value [3]?
Answer: 9%

Question: And the “Population Membrane Permeable-Phenotype (%)” value [3]?
Answer: 0%

Question: And the “Population Mitochondria Different-Phenotype (%)” value [3]?
Answer: 80%

Question: What about the “Population Mitotic Cells (%)” value [3] of the same molecule?
Answer: 38%

Question: What about the “Population Normal (%)” value [3] of the same molecule?
Answer: 90%

Question: And the “Population Pyknosed Nuclei (%)” value [3]?
Answer: 16%

Question: And the “Population Tubulin-Different-Phenotype (%)” value [3]?
Answer: 68%

Question: And the “Population Apoptotic (%)” value [4]?
Answer: 88%

Question: What about the “Population Fragmented Nuclei (%)” value [4] of the same molecule?
Answer: 9%

Question: What about the “Population Healthy Nuclei (%)” value [4] of the same molecule?
Answer: 72%

Question: And the “Population Hoechst High Intensity Objects (%)” value [4]?
Answer: 15%

Question: What about the “Population Mitochondria Different-Phenotype (%)” value [4] of the same molecule?
Answer: 82%

Question: What about the “Population Mitotic Cells (%)” value [4] of the same molecule?
Answer: 11%

Question: What about the “Population Normal (%)” value [4] of the same molecule?
Answer: 84%

Question: And the “Population Pyknosed Nuclei (%)” value [4]?
Answer: 17%

Question: And the “Population Tubulin-Different-Phenotype (%)” value [4]?
Answer: 54%

Question: And the “Population Apoptotic (%)” value [5]?
Answer: 50%

Question: And the “Population Fragmented Nuclei (%)” value [5]?
Answer: 10%

Question: And the “Population Healthy Nuclei (%)” value [5]?
Answer: 82%

Question: And the “Population Hoechst High Intensity Objects (%)” value [5]?
Answer: 3%

Question: And the “Population Membrane Permeable-Phenotype (%)” value [5]?
Answer: 0%

Question: What about the “Population Mitochondria Different-Phenotype (%)” value [5] of the same molecule?
Answer: 25%

Question: And the “Population Mitotic Cells (%)” value [5]?
Answer: 50%

Question: What about the “Population Normal (%)” value [5] of the same molecule?
Answer: 96%

Question: And the “Population Pyknosed Nuclei (%)” value [5]?
Answer: 7%

Question: And the “Population Tubulin-Different-Phenotype (%)” value [5]?
Answer: 31%

Question: What about the “Population Apoptotic (%)” value [6] of the same molecule?
Answer: 47%

Question: What about the “Population Fragmented Nuclei (%)” value [6] of the same molecule?
Answer: 9%

Question: And the “Population Healthy Nuclei (%)” value [6]?
Answer: 81%

Question: What about the “Population Hoechst High Intensity Objects (%)” value [6] of the same molecule?
Answer: 9%

Question: What about the “Population Mitochondria Different-Phenotype (%)” value [6] of the same molecule?
Answer: 47%

Question: And the “Population Mitotic Cells (%)” value [6]?
Answer: 52%

Question: What about the “Population Normal (%)” value [6] of the same molecule?
Answer: 90%

Question: What about the “Population Pyknosed Nuclei (%)” value [6] of the same molecule?
Answer: 9%

Question: What about the “Population Tubulin-Different-Phenotype (%)” value [6] of the same molecule?
Answer: 30%

Question: What about the “Population Apoptotic (%)” value [7] of the same molecule?
Answer: 54%

Question: And the “Population Fragmented Nuclei (%)” value [7]?
Answer: 8%

Question: And the “Population Healthy Nuclei (%)” value [7]?
Answer: 74%

Question: And the “Population Hoechst High Intensity Objects (%)” value [7]?
Answer: 6%

Question: What about the “Population Membrane Permeable-Phenotype (%)” value [7] of the same molecule?
Answer: 0%

Question: And the “Population Mitochondria Different-Phenotype (%)” value [7]?
Answer: 75%

Question: What about the “Population Mitotic Cells (%)” value [7] of the same molecule?
Answer: 45%

Question: What about the “Population Normal (%)” value [7] of the same molecule?
Answer: 93%

Question: What about the “Population Pyknosed Nuclei (%)” value [7] of the same molecule?
Answer: 16%

Question: What about the “Population Tubulin-Different-Phenotype (%)” value [7] of the same molecule?
Answer: 64%

Question: And the “Population Apoptotic (%)” value [8]?
Answer: 56%

Question: And the “Population Fragmented Nuclei (%)” value [8]?
Answer: 12%

Question: What about the “Population Healthy Nuclei (%)” value [8] of the same molecule?
Answer: 55%

Question: And the “Population Hoechst High Intensity Objects (%)” value [8]?
Answer: 34%

Question: What about the “Population Membrane Permeable-Phenotype (%)” value [8] of the same molecule?
Answer: 1%

Question: What about the “Population Mitochondria Different-Phenotype (%)” value [8] of the same molecule?
Answer: 86%

Question: And the “Population Mitotic Cells (%)” value [8]?
Answer: 43%

Question: What about the “Population Normal (%)” value [8] of the same molecule?
Answer: 65%

Question: What about the “Population Pyknosed Nuclei (%)” value [8] of the same molecule?
Answer: 31%

Question: What about the “Population Tubulin-Different-Phenotype (%)” value [8] of the same molecule?
Answer: 50%

Question: What about the “Population Apoptotic (%)” value [9] of the same molecule?
Answer: 31%

Question: What about the “Population Fragmented Nuclei (%)” value [9] of the same molecule?
Answer: 14%

Question: And the “Population Healthy Nuclei (%)” value [9]?
Answer: 79%

Question: And the “Population Hoechst High Intensity Objects (%)” value [9]?
Answer: 3%

Question: What about the “Population Membrane Permeable-Phenotype (%)” value [9] of the same molecule?
Answer: 0%

Question: And the “Population Mitochondria Different-Phenotype (%)” value [9]?
Answer: 14%

Question: And the “Population Mitotic Cells (%)” value [9]?
Answer: 68%

Question: What about the “Population Normal (%)” value [9] of the same molecule?
Answer: 96%

Question: And the “Population Pyknosed Nuclei (%)” value [9]?
Answer: 5%

Question: And the “Population Tubulin-Different-Phenotype (%)” value [9]?
Answer: 17%

Question: And the “Population Apoptotic (%)” value [10]?
Answer: 57%

Question: What about the “Population Fragmented Nuclei (%)” value [10] of the same molecule?
Answer: 16%

Question: What about the “Population Healthy Nuclei (%)” value [10] of the same molecule?
Answer: 77%

Question: What about the “Population Hoechst High Intensity Objects (%)” value [10] of the same molecule?
Answer: 15%

Question: What about the “Population Mitochondria Different-Phenotype (%)” value [10] of the same molecule?
Answer: 27%

Question: What about the “Population Mitotic Cells (%)” value [10] of the same molecule?
Answer: 42%

Question: What about the “Population Normal (%)” value [10] of the same molecule?
Answer: 84%

Question: What about the “Population Tubulin-Different-Phenotype (%)” value [10] of the same molecule?
Answer: 24%

Question: And the “Population Apoptotic (%)” value [11]?
Answer: 48%

Question: And the “Population Fragmented Nuclei (%)” value [11]?
Answer: 13%

Question: What about the “Population Healthy Nuclei (%)” value [11] of the same molecule?
Answer: 78%

Question: And the “Population Hoechst High Intensity Objects (%)” value [11]?
Answer: 5%

Question: And the “Population Membrane Permeable-Phenotype (%)” value [11]?
Answer: 0%

Question: What about the “Population Mitochondria Different-Phenotype (%)” value [11] of the same molecule?
Answer: 57%

Question: What about the “Population Mitotic Cells (%)” value [11] of the same molecule?
Answer: 52%

Question: And the “Population Normal (%)” value [11]?
Answer: 94%

Question: What about the “Population Pyknosed Nuclei (%)” value [11] of the same molecule?
Answer: 7%

Question: And the “Population Tubulin-Different-Phenotype (%)” value [11]?
Answer: 42%

Question: And the “Population Apoptotic (%)” value [12]?
Answer: 82%

Question: What about the “Population Fragmented Nuclei (%)” value [12] of the same molecule?
Answer: 19%

Question: What about the “Population Healthy Nuclei (%)” value [12] of the same molecule?
Answer: 61%

Question: What about the “Population Hoechst High Intensity Objects (%)” value [12] of the same molecule?
Answer: 32%

Question: What about the “Population Membrane Permeable-Phenotype (%)” value [12] of the same molecule?
Answer: 4%

Question: What about the “Population Mitochondria Different-Phenotype (%)” value [12] of the same molecule?
Answer: 73%

Question: And the “Population Mitotic Cells (%)” value [12]?
Answer: 17%

Question: And the “Population Normal (%)” value [12]?
Answer: 67%

Question: And the “Population Pyknosed Nuclei (%)” value [12]?
Answer: 19%

Question: And the “Population Tubulin-Different-Phenotype (%)” value [12]?
Answer: 38%
